PubChem BioAssay AID504767 (Southern Research Specialized Biocontainment Screening …, 2011)
Activity calls are given as the source filed them.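 Rule for the calls: active = target-selective compounds that prevent over 30% of T7 phage killing of the bacteria in the dose series; inactive = the rest.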

assay: T7 phage susceptibility of EV36 E. coli – EV36 strain, set 4, selectivity assay for bacterial capsule biogenesis inhibitors, dose response (AID 504767); settings: series mostly up to 100 µM
Method in brief: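 Material: Escherichia coli EV36, a K1:K-12 hybrid strain / Also added: T7 bacteriophage / Measured by: OD600 absorbance / Buffer or medium: LB broth, overnight culture diluted 1:100 / Repeats: four replicate wells per concentration / Schedule: 1.5 h compound at 37 °C, read 3 h post-infection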

outcome, inactive:
O=C(Nc1nc2c(F)cccc2s1)c1ccccn1, Cc1cc(C)c2nc(NC(=O)c3ccccn3)sc2c1, O=C(Nc1nc2ccccc2s1)c1ccncc1, O=C(Nc1nc2c(Cl)cc(Cl)cc2s1)c1ccccn1, O=C(Nc1nc2c(F)cc(F)cc2s1)c1ccncc1, O=C(Nc1nc2ccccc2s1)c1cccnc1, O=C(Nc1nc2ccc(F)cc2s1)c1ccccn1, O=C(Nc1nc2c(F)cc(F)cc2s1)c1cccnc1, O=C(Nc1nc2c(F)cc(F)cc2s1)c1ccccc1
